Data published in ChEMBL document CHEMBL1133510, “Synthesis and evaluation of novel steroidal oxime inhibitors of P450 17 (17 alpha-hydroxylase/C17-20-lyase) and 5 alpha-reductase types 1 and 2” (J Med Chem, 2000).

Experiments:
[1] = target: T1, Steroid 17-alpha-hydroxylase/17,20 lyase (Homo sapiens, UniProt P05093); assay: Evaluated for the inhibitory activity towards Cytochrome P450 17 human enzyme using testicular microsome at 25 uM of substrate (progesterone); design: species or system Testis
T1 sequence (P05093 whole entry): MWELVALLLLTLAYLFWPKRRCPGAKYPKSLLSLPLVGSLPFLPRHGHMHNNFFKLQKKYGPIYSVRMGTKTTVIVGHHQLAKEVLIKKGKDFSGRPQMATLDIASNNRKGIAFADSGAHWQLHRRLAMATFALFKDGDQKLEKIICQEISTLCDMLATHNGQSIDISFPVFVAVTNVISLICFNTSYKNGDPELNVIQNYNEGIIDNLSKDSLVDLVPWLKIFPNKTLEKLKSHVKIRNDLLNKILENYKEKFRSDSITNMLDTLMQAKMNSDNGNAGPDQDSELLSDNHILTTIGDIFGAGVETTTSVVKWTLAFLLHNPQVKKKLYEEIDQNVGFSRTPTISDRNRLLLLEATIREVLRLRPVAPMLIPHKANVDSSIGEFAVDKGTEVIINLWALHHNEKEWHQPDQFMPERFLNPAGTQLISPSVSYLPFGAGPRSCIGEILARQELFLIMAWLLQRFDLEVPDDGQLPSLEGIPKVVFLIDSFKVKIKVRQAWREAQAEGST

[2] = target: T2, 3-oxo-5-alpha-steroid 4-dehydrogenase 2 (Homo sapiens, UniProt P31213); assay: Inhibition of steroid 5-alpha-reductase type 2 from human BPH tissue at 210 nM testosterone; No inhibition
T2 sequence (P31213 whole entry): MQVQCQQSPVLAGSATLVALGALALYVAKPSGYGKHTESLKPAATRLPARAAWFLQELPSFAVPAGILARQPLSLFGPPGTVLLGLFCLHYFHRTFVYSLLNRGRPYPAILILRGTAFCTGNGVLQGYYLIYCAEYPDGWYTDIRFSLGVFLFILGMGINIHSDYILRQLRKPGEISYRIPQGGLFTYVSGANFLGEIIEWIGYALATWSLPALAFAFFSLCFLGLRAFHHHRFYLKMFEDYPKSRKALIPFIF
Outline: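 Enzyme from prostate homogenate of BPH patients, assayed at pH 5.5 with radiolabeled testosterone at 210 nM; product separated by HPLC. IC50 taken as inhibitor concentration giving 50% inhibition; mean of at least two experiments.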

[3] = target: T3, Steroid 17-alpha-hydroxylase/17,20 lyase (Rattus norvegicus, UniProt P11715); assay: Evaluated for the inhibitory activity towards Cytochrome P450 17 rat enzyme using testicular microsome at 25 uM of substrate (progesterone); design: species or system Testis
T3 sequence (P11715 whole entry): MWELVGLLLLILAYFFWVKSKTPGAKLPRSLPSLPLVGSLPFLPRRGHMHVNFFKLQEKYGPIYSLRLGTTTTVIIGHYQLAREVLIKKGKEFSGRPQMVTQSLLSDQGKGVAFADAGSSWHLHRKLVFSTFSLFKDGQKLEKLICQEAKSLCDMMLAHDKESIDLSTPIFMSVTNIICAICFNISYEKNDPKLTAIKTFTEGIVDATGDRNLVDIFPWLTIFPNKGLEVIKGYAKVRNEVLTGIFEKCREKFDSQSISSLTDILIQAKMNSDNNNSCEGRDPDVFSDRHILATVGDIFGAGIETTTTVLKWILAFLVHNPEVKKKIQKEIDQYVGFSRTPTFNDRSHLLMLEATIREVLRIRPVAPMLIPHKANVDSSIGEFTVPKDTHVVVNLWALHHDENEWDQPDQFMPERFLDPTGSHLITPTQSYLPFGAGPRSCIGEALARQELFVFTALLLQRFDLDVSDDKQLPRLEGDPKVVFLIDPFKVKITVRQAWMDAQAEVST
Outline: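 Testicular microsomes (human for human enzyme, rat for rat enzyme) incubated with progesterone substrate at 25 µM; product measured by RP-HPLC with UV detection. IC50 = concentration giving 50% inhibition, mean of at least two experiments.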

[4] = target: T4, 3-oxo-5-alpha-steroid 4-dehydrogenase 1 (Homo sapiens, UniProt P18405); assay: Evaluated for the inhibitory activity against human steroid 5-alpha-reductase type I in human DU-145 cell assay at 5 nM of androstenedione; assay type: cell-based
T4 sequence (P18405 whole entry): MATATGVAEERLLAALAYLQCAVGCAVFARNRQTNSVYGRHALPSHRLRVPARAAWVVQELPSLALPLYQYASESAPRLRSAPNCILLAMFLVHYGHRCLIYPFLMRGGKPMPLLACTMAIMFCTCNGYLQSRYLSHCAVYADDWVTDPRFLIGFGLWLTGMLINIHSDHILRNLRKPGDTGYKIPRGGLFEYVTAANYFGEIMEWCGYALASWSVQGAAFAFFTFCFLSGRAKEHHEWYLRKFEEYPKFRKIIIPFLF
Outline: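 Whole human DU-145 cells as source of type 1 enzyme, incubated with radiolabeled androstenedione at 5 nM; HPLC separation of product. IC50 = inhibitor concentration giving 50% inhibition; mean of at least two experiments.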

What does the source list for `C/C(=N/O)C1=CC=C2C3CCC4=CC(=O)CCC4(C)C3CCC12C` (centres undefined)?
IC50 [1]: 0.2 µM; IC50 [2]: Not Active; IC50 [3]: > 125 µM; IC50 [4]: > 10 µM
